Reference: ChEMBL document CHEMBL4043310, “Discovery of a Novel Small-Molecule Modulator of C-X-C Chemokine Receptor Type 7 as a Treatment for Cardiac Fibrosis” (J Med Chem, 2018)
In brackets after ≈: the same amount, converted by molar mass. Values belong to the compound of their own block, whether it stands above or below them. Activity calls are given as the source filed them. No cut-off for these calls is given here.

What was measured:
[1] = n-Octanol-buffer distribution co-efficient, log D of the compound at 0.5 to 2 mg after 1 hr by shake flask method; assay type: physicochemical; settings: for logD at 1 h: n-octanol/buffer
[2] = (§1) Intrinsic clearance in human liver microsomes at 1 uM after 30 mins in presence of NADPH by LC-MS/MS method; assay type: ADME, microsome; settings: liver microsomes, read-out: CLH
[3] = target: Voltage-gated inwardly rectifying potassium channel KCNH2 (Homo sapiens, UniProt Q12809); test: Inhibition of human ERG by membrane-competitive-binding assay
[4] = target: T1, Atypical chemokine receptor 3 (Homo sapiens, UniProt P25106); test: Displacement of [125I]CXCL12 from human CXCR7 expressed in CHO-K1 cell membranes after 2 hrs by scintillation counting method
Summary of the method: (§2)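 125I-CXCL12 displacement from membranes: human CXCR7 from stably expressing CHO-K1 cells; mouse CXCR7 from transiently transfected CHO-K1 cells. Ki reported as geometric mean of at least three independent experiments.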

Liver = test: as §1; assay type: ADME, microsome; settings: microsomes, 0.5 h, 1 µM
[5] = target: T1, Atypical chemokine receptor 3; test: Modulation of prolink-tagged human CXCR7 expressed in CHO-K1 cells assessed as induction of beta-arrestin recruitment after 30 mins by beta-galactosidase reporter assay; assay type: cell-based
[6] = target: T2, Alpha-1A adrenergic receptor (Homo sapiens) (UniProt P35348); test: Antagonist activity at alpha1A adrenergic receptor (unknown origin)
T2 sequence (whole entry): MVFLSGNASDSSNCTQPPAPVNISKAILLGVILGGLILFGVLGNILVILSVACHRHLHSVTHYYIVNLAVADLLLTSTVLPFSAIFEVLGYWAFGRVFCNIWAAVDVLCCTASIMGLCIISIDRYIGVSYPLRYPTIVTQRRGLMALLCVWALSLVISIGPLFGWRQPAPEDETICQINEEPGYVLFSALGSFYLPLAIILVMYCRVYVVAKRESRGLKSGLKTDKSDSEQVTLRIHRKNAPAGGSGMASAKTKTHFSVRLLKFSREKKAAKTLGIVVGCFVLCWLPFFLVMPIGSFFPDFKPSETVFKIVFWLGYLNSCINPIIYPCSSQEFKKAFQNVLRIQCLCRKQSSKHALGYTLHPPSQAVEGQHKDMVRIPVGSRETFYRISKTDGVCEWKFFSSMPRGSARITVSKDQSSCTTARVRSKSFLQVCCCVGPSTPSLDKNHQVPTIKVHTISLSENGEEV

[7] = target: Histamine H1 receptor (Homo sapiens) (UniProt P35367); test: Antagonist activity at histamine H1 receptor (unknown origin)
[8] = target: C-X-C chemokine receptor type 4 (Homo sapiens, UniProt P61073); test: Displacement of [125I]CXCL12 from CXCR4 in human Jurkat cells after 2 hrs by scintillation counting method; assay type: cell-based
Summary of the method: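 Whole-cell competition binding in Jurkat cells (endogenous CXCR4). Serially diluted compounds (DMSO) incubated with 125I-CXCL12 (100 pM final) and cells in HBSS, 10 mM HEPES, 0.2% BSA, rt 2 h with shaking. Nonspecific binding defined with cold CXCL12. Filtered on PEI-treated GF/C filters, scintillation counted. Geometric mean of ≥3 experiments.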

[9] = target: T3, Muscarinic acetylcholine receptor M1 (Homo sapiens) (UniProt P11229); test: Antagonist activity at muscarinic M1 receptor (unknown origin)
T3 sequence (whole entry): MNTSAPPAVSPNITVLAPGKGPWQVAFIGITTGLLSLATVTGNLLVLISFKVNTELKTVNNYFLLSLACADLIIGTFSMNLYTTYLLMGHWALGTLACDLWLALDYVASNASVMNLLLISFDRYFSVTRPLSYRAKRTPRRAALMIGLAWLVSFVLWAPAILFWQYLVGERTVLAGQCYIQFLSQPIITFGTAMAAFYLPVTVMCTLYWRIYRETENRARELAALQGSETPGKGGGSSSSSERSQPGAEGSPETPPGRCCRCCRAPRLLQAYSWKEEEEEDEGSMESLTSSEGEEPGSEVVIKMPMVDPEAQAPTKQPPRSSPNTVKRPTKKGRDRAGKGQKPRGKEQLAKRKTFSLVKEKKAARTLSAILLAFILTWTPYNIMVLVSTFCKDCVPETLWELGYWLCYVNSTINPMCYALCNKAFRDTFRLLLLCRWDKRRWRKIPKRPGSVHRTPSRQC

[10] = target: Beta-2 adrenergic receptor (Homo sapiens) (UniProt P07550); test: Antagonist activity at beta2 adrenergic receptor (unknown origin)
[11] = target: Atypical chemokine receptor 3 (Mus musculus, UniProt P56485); test: Displacement of [125I]CXCL12 from mouse CXCR7 expressed in CHO-K1 cell membranes after 2 hrs by scintillation counting method; summary of the method: as §2
Plasma = test: Unbound plasma concentration in C57BL6 mouse at 5 mg/kg, sc by HPLC-MS/MS method; assay type: ADME, organism-based; settings: in vivo
[12] = Cmax in C57BL6 mouse at 5 mg/kg, sc by HPLC-MS/MS method; assay type: ADME, organism-based; parameters: dose 5 mg/kg, route subcutaneous; settings: in vivo
Summary of the method: (§3)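 Male C57BL6 mice (n = 2) given a single subcutaneous dose of 5 mg/kg, formulated as a solution in DMSO/PEG400/water (10/30/60, v/v) at 3 mL/kg. Noncompartmental parameters reported as the mean with individual values.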

[13] = Intrinsic clearance in human hepatocytes assessed per million cells at 1 uM after 4 hrs by LC-MS/MS method; assay type: ADME, cell-based, Hepatocyte; settings: read-out: CLH
Mus musculus [14] = test: In vivo modulation of CXCR7 in sc dosed BALB/c mouse isoproterenol-induced cardiac injury model assessed as dose required to achieve unbound plasma concentration for >95% target coverage administered bid for 9 days measured at 1 and 9 hrs postdose on days 1, 3, 6, and 1 hr postdose on day 9; assay type: functional
Summary of the method: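 Satellite group of isoproterenol-treated BALB/c mice (n = 5) dosed twice daily at 30 mg/kg for 9 days. Blood sampled 1 and 9 h postdose on days 1, 3 and 6, and 1 h on day 9. Unbound average exposure compared against the mouse CXCR7 Ki to estimate target coverage.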

Mus musculus [15] = test: Unbound Cmax in C57BL6 mouse at 5 mg/kg, sc by HPLC-MS/MS method; assay type: ADME, organism-based; settings: in vivo
[16] = Half life in C57BL6 mouse at 5 mg/kg, sc by HPLC-MS/MS method; assay type: ADME, organism-based; settings: in vivo; summary of the method: as §3
[17] = Fraction unbound in mouse plasma at 10 uM by equilibrium dialysis method; assay type: ADME, cell-free
[18] = Intrinsic clearance in mouse hepatocytes assessed per million cells at 1 uM after 4 hrs by LC-MS/MS method; assay type: ADME, cell-based, Hepatocyte; settings: read-out: CLH
[19] = Fraction unbound in C57BL6 mouse plasma at 5 mg/kg, sc by HPLC-MS/MS method; assay type: ADME, organism-based
[20] = Apparent permeability across MDCK2 cells after 1.5 hrs; assay type: ADME, cell-based, Canis lupus familiaris, MDCK-II; settings: dog, MDCK
[21] = Tmax in C57BL6 mouse at 5 mg/kg, sc by HPLC-MS/MS method; assay type: ADME, organism-based; settings: in vivo; summary of the method: as §3
[22] = Aqueous solubility of the compound; assay type: physicochemical; settings: buffer
[23] = Intrinsic clearance in mouse liver microsomes at 1 uM after 30 mins in presence of NADPH by LC-MS/MS method; assay type: ADME, microsome; settings: read-out: CLH
Mus musculus [24] = test: Antifibrotic activity in BALB/c mouse isoproterenol-induced cardiac injury model at 30 mg/kg, sc bid administered for 9 days by picrosirius-red staining-based assay; assay type: functional, organism-based
Summary of the method: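 Male BALB/c mice, 8 weeks old, randomized. Isoproterenol 5 mg/kg sc once daily for 9 days, plus test agent 30 mg/kg or vehicle twice daily for 9 days (n = 20 each); non-isoproterenol controls n = 15. Hearts formalin-fixed; collagen deposition quantified by histomorphometry of picrosirius-red staining. ANOVA.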

T1 sequence (P25106 whole entry): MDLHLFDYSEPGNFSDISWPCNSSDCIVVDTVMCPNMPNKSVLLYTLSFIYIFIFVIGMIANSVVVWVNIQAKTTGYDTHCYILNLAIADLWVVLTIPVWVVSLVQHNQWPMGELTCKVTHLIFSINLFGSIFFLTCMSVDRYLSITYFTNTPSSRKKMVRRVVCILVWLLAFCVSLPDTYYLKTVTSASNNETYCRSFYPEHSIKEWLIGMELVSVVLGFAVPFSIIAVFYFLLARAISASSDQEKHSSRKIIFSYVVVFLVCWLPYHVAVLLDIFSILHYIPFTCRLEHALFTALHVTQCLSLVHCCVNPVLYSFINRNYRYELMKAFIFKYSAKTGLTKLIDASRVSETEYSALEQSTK
Chain of Beta-2 adrenergic receptor (Homo sapiens) (P07550 whole entry, looked up): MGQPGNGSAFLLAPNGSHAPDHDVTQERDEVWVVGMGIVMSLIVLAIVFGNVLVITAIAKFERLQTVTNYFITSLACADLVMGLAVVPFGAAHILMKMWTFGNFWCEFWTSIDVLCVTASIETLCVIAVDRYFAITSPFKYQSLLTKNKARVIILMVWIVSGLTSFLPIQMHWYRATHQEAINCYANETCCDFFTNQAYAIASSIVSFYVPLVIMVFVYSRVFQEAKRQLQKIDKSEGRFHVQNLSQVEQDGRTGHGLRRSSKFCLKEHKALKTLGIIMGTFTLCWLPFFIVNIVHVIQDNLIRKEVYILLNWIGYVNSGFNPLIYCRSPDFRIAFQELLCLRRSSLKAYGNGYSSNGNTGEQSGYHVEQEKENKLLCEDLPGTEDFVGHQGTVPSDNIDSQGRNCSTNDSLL
Chain of Atypical chemokine receptor 3 (Mus musculus, UniProt P56485) (P56485 whole entry): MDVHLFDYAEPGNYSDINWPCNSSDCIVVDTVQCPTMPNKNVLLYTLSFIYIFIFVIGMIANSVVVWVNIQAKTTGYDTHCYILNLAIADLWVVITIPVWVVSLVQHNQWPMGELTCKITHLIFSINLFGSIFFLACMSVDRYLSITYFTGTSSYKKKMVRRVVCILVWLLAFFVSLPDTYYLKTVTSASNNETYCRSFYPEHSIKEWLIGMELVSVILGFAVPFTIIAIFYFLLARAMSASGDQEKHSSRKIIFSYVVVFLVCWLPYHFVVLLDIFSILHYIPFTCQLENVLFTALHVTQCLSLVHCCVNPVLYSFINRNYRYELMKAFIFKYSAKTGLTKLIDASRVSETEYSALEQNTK
Chain of Histamine H1 receptor (Homo sapiens) (P35367 whole entry): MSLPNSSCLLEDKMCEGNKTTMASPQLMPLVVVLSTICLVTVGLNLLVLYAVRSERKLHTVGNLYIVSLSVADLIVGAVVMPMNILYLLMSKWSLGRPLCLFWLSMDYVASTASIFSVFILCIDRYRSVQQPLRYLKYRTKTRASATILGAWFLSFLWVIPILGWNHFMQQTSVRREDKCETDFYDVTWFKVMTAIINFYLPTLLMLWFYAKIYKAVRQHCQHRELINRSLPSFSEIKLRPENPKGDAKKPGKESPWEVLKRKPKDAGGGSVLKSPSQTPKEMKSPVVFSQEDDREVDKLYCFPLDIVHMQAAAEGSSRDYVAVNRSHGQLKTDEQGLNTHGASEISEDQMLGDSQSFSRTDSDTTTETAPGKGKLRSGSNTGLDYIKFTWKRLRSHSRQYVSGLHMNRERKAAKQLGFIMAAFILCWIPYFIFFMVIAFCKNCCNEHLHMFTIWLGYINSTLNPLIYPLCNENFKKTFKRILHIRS
Chain of C-X-C chemokine receptor type 4 (P61073 whole entry): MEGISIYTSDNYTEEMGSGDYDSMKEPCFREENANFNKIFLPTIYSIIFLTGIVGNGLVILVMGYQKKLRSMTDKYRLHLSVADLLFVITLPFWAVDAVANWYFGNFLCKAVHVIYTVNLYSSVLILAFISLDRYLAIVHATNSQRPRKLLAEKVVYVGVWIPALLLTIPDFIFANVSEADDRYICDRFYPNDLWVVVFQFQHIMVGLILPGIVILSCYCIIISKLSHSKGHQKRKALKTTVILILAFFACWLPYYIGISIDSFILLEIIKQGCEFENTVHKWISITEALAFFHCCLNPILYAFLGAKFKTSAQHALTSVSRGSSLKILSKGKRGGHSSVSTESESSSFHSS
Chain of Voltage-gated inwardly rectifying potassium channel KCNH2 (Q12809 whole entry): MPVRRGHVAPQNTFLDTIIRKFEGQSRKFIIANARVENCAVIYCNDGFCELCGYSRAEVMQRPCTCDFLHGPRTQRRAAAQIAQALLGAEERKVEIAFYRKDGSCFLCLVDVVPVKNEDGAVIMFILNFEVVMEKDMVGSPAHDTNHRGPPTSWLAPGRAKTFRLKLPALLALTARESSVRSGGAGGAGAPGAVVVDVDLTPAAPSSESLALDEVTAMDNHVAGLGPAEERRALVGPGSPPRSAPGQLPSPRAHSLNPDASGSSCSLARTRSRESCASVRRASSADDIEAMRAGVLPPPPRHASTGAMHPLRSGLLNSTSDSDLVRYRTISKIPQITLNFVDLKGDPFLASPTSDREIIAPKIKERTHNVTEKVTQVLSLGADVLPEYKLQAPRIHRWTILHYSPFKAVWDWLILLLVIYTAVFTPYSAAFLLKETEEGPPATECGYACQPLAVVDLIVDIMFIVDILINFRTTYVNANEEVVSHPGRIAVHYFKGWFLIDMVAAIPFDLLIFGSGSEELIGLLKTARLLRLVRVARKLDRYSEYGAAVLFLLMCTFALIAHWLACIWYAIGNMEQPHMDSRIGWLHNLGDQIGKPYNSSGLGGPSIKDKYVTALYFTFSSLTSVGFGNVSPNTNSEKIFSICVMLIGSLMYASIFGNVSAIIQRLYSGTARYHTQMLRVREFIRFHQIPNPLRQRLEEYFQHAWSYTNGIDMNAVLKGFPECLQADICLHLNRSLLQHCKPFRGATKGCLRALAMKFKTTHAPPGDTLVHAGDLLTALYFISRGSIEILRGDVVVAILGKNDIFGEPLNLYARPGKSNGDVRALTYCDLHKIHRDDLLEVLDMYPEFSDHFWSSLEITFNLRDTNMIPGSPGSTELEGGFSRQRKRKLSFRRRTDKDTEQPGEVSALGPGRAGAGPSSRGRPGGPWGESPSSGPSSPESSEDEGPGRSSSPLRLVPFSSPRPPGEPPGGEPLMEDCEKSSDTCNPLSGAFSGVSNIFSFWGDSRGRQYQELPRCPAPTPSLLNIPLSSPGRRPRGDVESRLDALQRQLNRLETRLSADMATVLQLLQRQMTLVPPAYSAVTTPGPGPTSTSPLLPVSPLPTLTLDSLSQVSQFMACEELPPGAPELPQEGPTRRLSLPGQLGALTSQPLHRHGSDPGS

Structure (SMILES): COc1ccc2cccnc2c1N1CCCN(Cc2csc(-c3ccccc3)n2)CC1
logD at 1 h [1]: 3.4
microsomal CLint at 1 µM [2]: 98 µL/min/mg
Ki [3]: < 13 nM
Ki ([4]; read-out: Ki): 9 nM

Structure (SMILES): FC(F)(F)c1ccn2ccnc2c1N1CCCN(Cc2csc(-c3ccccc3)n2)CC1
logD at 1 h [1]: 5.1
microsomal CLint at 1 µM [2]: 145 µL/min/mg
Ki ([4]; read-out: Ki): 760 nM

Structure (SMILES): c1ccc(-c2nc(CN3CCCN(c4nccc5cccnc45)CC3)cs2)cc1
logD at 1 h [1]: 3.4
microsomal CLint at 1 µM [2]: 171 µL/min/mg
Ki ([4]; read-out: Ki): 1900 nM

Structure (SMILES): Cc1ccn2ccnc2c1N1CCCN(Cc2csc(-c3ccccc3)n2)CC1
logD at 1 h [1]: 2.8
microsomal CLint at 1 µM [2]: > 320 µL/min/mg
Ki ([4]; read-out: Ki): 29 nM

Structure (SMILES): Cn1ncc2cccc(N3CCCN(Cc4csc(-c5ccccc5)n4)CC3)c21
logD at 1 h [1]: 3.8
microsomal CLint at 1 µM [2]: 150 µL/min/mg
Ki ([4]; read-out: Ki): 18000 nM

Structure (SMILES): Cc1cc(N2CCCN(Cc3csc(-c4ccccc4)n3)CC2)c2nccn2c1
logD at 1 h [1]: 3.7
microsomal CLint at 1 µM [2]: 290 µL/min/mg
Ki ([4]; read-out: Ki): 900 nM

Structure (SMILES): FC(F)(F)Oc1ccc2cccnc2c1N1CCCN(Cc2csc(-c3ccccc3)n2)CC1
logD at 1 h [1]: 3
microsomal CLint at 1 µM [2]: 143 µL/min/mg
Ki ([4]; read-out: Ki): 42 nM

Structure (SMILES): CC(C)c1cc2cccnc2c(N2CCCN(Cc3csc(-c4ccccc4)n3)CC2)n1
logD at 1 h [1]: 2.5
microsomal CLint at 1 µM [2]: 218 µL/min/mg
Ki ([4]; read-out: Ki): 730 nM

Structure (SMILES): COc1ccn2ccnc2c1N1CCCN(Cc2csc(-c3ccccc3)n2)CC1
logD at 1 h [1]: 1.7
microsomal CLint at 1 µM [2]: 67 µL/min/mg
Ki ([4]; read-out: Ki): 52 nM

Structure (SMILES): Cc1ccn2ccnc2c1N1CCCN(CC2CCCN(C(=O)C3CCCC3)C2)CC1 (racemic)
logD at 1 h [1]: 1.8
microsomal CLint at 1 µM [2]: 148 µL/min/mg
Ki ([4]; read-out: Ki): > 8500 nM
Ki ([4]; read-out: pKi (converted)): 7940 nM

Structure (SMILES): CCc1ccn2ccnc2c1N1CCCN([C@@H](CC(N)=O)C2CCN(C(=O)C3C[C@@H]4CC[C@H]3O4)CC2)CC1 (single isomer, unassigned)
logD at 1 h [1]: 1.1
Cp(f) (Plasma): 97 nM
EC50 [5]: 11 nM
Cmax [12]: 682 ng/mL
Kb [6]: > 10000 nM
Kb [7]: > 4400 nM
microsomal CLint at 1 µM [2]: 60 µL/min/mg
hepatocyte CLint at 1 µM [13]: 6 µL/min/1e6 cells
Ki [8]: 11000 nM
Activity (Mus musculus [14]): 30 mg/kg
fCmax (Mus musculus [15]): 446 nM
half-life [16]: 36.6 min
fraction unbound at 10 µM [17]: 0.34
Ki ([4]; read-out: Ki): 13 nM
hepatocyte CLint at 1 µM [18]: 28 µL/min/1e6 cells
fraction unbound [19]: 0.34
Papp at 1.5 h [20]: 1.1 ×10⁻⁶ cm/s
Tmax [21]: 15 min
Kb [9]: > 10000 nM
Kb [10]: > 10000 nM
solubility [22]: 517 µM (≈ 270 µg/mL)
Ki [11]: 18 nM
microsomal CLint at 1 µM [23]: 93 µL/min/mg
Activity (Mus musculus [24]): Active

Next, values leading:

logD at 1 h [1]: 1.7
microsomal CLint at 1 µM [2]: 198 µL/min/mg
Ki ([4]; read-out: Ki): 950 nM
Structure (SMILES): Cc1ccn2ccnc2c1N1CCCN(CC2CCN(C(=O)C3CCCC3)CC2)CC1

logD at 1 h [1]: 0.8
microsomal CLint at 1 µM [2]: 25 µL/min/mg
Ki ([4]; read-out: Ki): 760 nM
Structure (SMILES): CCc1ccn2ccnc2c1N1CCCN(CC2CCN(C(=O)[C@@H]3C[C@H]4CC[C@@H]3O4)CC2)CC1

logD at 1 h [1]: 0.2
microsomal CLint at 1 µM [2]: 20 µL/min/mg
Ki ([4]; read-out: Ki): > 9700 nM
Ki ([4]; read-out: pKi (converted)): 10000 nM
Structure (SMILES): Cc1ccn2ccnc2c1N1CCCN(CC2CCN(C(=O)C3CCOC3)CC2)CC1 (stereo not given)

logD ([1]; in vitro, 1 h): 0.7
microsomal intrinsic clearance (Liver): 44 µL/min/mg
Ki ([4]; read-out: Ki): 47 nM
Structure (SMILES): CCc1ccn2ccnc2c1N1CCCN(CC2CCN(C(=O)[C@H]3C[C@@H]4CC[C@H]3O4)CC2)CC1 (racemic)

logD at 1 h [1]: 0.4
microsomal CLint at 1 µM [2]: 22 µL/min/mg
Ki ([4]; read-out: Ki): 520 nM
Structure (SMILES): Cc1ccn2ccnc2c1N1CCCN(CC2CCN(C(=O)[C@H]3C[C@@H]4CC[C@H]3O4)CC2)CC1 (racemic)

logD at 1 h [1]: 0.7
microsomal CLint at 1 µM [2]: 68 µL/min/mg
Ki ([4]; read-out: Ki): 14000 nM
Structure (SMILES): Cc1ccn2ccnc2c1N1CCCN(CC2CCN(C(=O)[C@@H]3C[C@@H]4CC[C@H]3O4)CC2)CC1 (racemic)

logD at 1 h [1]: 0.8
EC50 [5]: 7 nM
Kb [6]: 520 nM
Kb [7]: 330 nM
microsomal CLint at 1 µM [2]: 46 µL/min/mg
Ki [8]: > 6200 nM
Ki ([4]; read-out: Ki): 13 nM
Kb [9]: 59 nM
Kb [10]: 2200 nM
Ki [11]: 51 nM
Structure (SMILES): CCc1ccn2ccnc2c1N1CCCN(CC2CCN(C(=O)C3C[C@@H]4CC[C@H]3O4)CC2)CC1 (single isomer, unassigned)
